Measurements published in article PMC4547362 (Molecular cancer therapeutics, 2015).

Assays:
Stat5a [1] = target: T1, Stat5a (Homo sapiens, UniProt P42229); assay: Prl-induced nuclear translocation of Stat5a in PC-3 cells, immunofluorescence; type: cell-based; settings: 2 h, hPrl 10 nM 30 min
T1 sequence (P42229 1-794): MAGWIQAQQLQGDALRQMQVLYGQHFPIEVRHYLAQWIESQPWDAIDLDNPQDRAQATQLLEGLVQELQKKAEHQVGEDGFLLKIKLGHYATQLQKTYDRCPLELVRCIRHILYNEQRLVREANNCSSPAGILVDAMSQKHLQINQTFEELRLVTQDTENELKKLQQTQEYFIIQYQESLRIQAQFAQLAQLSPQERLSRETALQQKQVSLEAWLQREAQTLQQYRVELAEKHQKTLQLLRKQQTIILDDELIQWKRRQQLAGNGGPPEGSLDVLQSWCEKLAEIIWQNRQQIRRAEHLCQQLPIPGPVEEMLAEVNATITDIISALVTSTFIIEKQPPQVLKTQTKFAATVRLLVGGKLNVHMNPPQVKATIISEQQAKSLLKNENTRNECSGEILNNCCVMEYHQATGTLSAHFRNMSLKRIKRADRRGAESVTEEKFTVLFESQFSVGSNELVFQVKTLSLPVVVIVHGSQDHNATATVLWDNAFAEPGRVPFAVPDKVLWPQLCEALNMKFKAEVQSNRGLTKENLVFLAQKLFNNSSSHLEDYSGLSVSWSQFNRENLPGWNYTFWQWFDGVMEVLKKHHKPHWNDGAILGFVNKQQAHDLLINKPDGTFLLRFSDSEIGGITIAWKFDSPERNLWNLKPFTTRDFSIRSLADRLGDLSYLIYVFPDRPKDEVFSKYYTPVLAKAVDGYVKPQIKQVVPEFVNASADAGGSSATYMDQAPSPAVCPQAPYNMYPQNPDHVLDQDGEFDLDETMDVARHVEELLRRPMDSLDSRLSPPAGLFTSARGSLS
Procedure, shortened: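 PC-3 cells were infected with adenoviral wild-type Stat5a and prolactin receptor (MOI 4), serum-starved, pretreated 2 h with test compound or control compound, and stimulated 30 min with 10 nM prolactin. Fixed cells were stained with rabbit anti-Stat5 pAb (1:200) and fluorescein goat anti-rabbit IgG (1:200).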

Bcr-Abl = Bcr-Abl (Homo sapiens, UniProt P00519+P11274); assay: Bcr-Abl tyrosine phosphorylation in K562 cells, immunoblot; type: cell-based
Stat5a [2] = target: T1, Stat5a; assay: Stat5a dimerization by co-immunoprecipitation in PC-3 cells; type: cell-based; settings: read-out: IC50, Stat5a dimerization, FLAG- and MYC-tagged Stat5a, hPrl 10 nM 30 min
Stat5a [3] = target: T1, Stat5a; assay: Stat5a luciferase reporter gene assay; type: cell-based; settings: read-out: IC50, transcriptional activity of Stat5a; PC-3 cells, β-casein-luciferase, hPrl 10 nM 16 h
CWR22Rv1 cells [4] = assay: Dead cell count by trypan blue exclusion, CWR22Rv1; type: cell-based, human; settings: 25 μM, 24 h
[5] = test system: CML-blast crisis cell lines; assay: Cell cycle analysis of CML cells; type: cell-based; settings: 5 μM, 48 h
CWR22Rv1 cells [6] = assay: Viability of CWR22Rv1 cells after Stat5a/b shRNA or control shRNA, trypan blue; type: cell-based, human; settings: 12.5 μM, 48 h
[7] = test system: Stat5a/b target genes in K562 cells; assay: RNA expression profiling of K562 cells; type: cell-based; settings: 5 μM, 48 h
Procedure, shortened: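 RNA from vehicle- and test compound-treated cells, alongside Stat5a/b-shRNA and scramble-shRNA cells, was profiled in triplicate on Affymetrix Human Gene 1.0 ST arrays. Differential expression versus the matching control used t-tests with false discovery rate correction.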

primary CML cells = assay: Colony formation of primary CML-chronic phase cells from patients; type: cell-based, human; settings: three CML-chronic phase patients, methylcellulose
Stat5b = Stat5b (Homo sapiens, UniProt P51692); assay: Stat5b luciferase reporter gene assay; type: cell-based; settings: read-out: IC50, transcriptional activity of Stat5b; PC-3 cells, β-casein-luciferase, hPrl 10 nM 16 h
Stat5a/b [8] = target: T2, Stat5a/b (Homo sapiens, UniProt P42229+P51692); assay: Cell-based immunoassay for tyrosine-phosphorylated Stat5a/b in T47D cells; settings: read-out: IC50, phosphorylation of Stat5a/b, 2 h, then hPrl
LNCaP and CWR22Rv1 cells = assay: Cell cycle analysis of PC cells; type: cell-based, human; settings: LNCaP and CWR22Rv1, 72 h
Procedure, shortened: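 LNCaP and CWR22Rv1 cells were treated with test compound, vehicle or control compound for up to 72 h. Cells were fixed, stained with propidium iodide plus RNase A, and analysed by flow cytometry in the FL-2 channel.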

[9] = test system: CWR22Rv1 xenograft tumors; assay: CWR22Rv1 prostate cancer xenograft tumor growth in nude mice; type: in vivo; settings: for decrease of nuclear Stat5a/b content in tumors: compared to vehicle (HPC)
Procedure, shortened: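 Castrated male athymic nude mice got 60-day sustained-release DHT pellets 3 days before s.c. flank inoculation of 1.5 × 10⁷ CWR22Rv1 cells in Matrigel (one tumor/mouse). After one week, mice were randomised (10/group) to daily i.p. test compound in 0.3% HPC (25, 50, 100 mg/kg), HPC alone or no treatment for 10 days. Tumors were measured three times weekly; volume = 3.14 × length × width × depth/6. Nuclear Stat5/Stat3 in harvested tumors were compared by mixed-model ANOVA with Bonferroni-adjusted pairwise tests.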

Stat5a/b [10] = target: T2, Stat5a/b; assay: Bcr-Abl-driven Stat5a/b phosphorylation in K562 cells, immunoblot; type: cell-based; settings: 3 h
CWR22Rv1 cells [11] = assay: Nucleosomal DNA fragmentation ELISA, CWR22Rv1; type: cell-based, human; settings: 25 μM, 24 h, CWR22Rv1, parallel wells
[12] = test system: SUP-B15, 12878 and 3798 cell lines; assay: Cell viability; settings: 48 h, MTT
Jak2 = Jak2 (Homo sapiens, UniProt O60674); assay: Jak2 phosphorylation in CWR22Rv1 cells, immunoprecipitation and immunoblot; type: cell-based
[13] = test system: K562, KCL22 and BV173 cells (parental and imatinib-resistant); assay: Growth of CML cell lines, trypan blue cell counts and colony formation; type: cell-based; settings: 5 μM, trypan blue exclusion and colony formation assay

T2 sequence (P51692 whole entry, one chain of several): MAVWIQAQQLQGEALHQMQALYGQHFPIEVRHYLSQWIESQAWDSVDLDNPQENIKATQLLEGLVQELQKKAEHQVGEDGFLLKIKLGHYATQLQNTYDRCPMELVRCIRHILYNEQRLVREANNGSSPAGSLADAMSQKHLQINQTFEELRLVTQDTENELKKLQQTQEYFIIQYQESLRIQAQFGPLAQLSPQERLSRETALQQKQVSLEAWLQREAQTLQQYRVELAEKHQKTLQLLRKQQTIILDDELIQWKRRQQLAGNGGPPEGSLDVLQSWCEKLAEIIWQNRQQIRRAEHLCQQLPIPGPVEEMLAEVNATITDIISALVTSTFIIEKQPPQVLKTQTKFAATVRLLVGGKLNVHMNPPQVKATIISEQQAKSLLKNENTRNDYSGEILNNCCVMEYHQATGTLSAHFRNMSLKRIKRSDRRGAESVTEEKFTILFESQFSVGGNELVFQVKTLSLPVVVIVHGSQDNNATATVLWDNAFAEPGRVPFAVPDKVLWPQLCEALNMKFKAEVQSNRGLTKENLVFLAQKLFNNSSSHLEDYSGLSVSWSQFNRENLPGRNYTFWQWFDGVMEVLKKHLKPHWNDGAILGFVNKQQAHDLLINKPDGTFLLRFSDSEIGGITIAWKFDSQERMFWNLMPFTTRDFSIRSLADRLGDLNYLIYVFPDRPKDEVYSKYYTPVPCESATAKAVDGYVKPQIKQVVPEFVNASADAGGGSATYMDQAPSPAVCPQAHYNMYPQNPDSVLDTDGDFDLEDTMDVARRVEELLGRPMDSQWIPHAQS
Stat5b, sequence (P51692 whole entry, species assumed): as the sequence (P51692 whole entry, one chain of several) above
Jak2, sequence (O60674 whole entry): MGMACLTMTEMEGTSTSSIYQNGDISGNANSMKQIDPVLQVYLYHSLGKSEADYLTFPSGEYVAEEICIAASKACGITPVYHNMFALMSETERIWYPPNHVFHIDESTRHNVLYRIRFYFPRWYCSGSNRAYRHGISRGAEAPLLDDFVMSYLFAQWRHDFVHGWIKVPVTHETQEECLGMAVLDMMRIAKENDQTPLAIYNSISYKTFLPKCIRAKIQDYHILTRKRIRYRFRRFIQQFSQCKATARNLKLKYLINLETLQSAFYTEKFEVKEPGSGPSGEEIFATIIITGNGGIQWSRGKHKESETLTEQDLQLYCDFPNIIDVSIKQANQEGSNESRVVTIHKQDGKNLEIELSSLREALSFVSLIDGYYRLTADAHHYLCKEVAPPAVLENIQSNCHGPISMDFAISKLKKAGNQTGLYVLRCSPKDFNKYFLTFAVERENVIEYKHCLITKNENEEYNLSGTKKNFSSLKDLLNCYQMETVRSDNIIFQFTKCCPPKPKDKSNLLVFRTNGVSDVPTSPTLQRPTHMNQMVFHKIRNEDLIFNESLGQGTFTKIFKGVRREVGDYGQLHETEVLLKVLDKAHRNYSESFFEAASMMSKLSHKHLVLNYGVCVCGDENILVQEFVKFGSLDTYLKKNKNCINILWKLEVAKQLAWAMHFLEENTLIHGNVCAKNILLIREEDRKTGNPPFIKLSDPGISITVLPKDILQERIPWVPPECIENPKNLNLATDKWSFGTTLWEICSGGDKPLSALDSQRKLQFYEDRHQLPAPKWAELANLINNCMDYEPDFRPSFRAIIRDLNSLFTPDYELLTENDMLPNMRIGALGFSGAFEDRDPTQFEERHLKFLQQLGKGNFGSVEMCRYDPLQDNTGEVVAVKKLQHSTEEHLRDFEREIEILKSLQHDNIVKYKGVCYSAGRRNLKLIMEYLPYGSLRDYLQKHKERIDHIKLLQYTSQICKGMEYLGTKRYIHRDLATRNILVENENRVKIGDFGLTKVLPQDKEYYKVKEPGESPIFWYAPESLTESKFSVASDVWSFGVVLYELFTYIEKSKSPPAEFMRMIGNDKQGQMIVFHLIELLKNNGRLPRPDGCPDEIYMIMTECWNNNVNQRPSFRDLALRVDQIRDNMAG

O=P(O)(O)OC[C@H]1O[C@@H](n2cnc3c(NCc4ccccc4)ncnc32)[C@H](O)[C@@H]1O [IST5-002, N6-benzyladenosine-5-monophosphate]
concentration that abrogated Stat5a nuclear translocation (Stat5a [1]): 15 µM
Bcr-Abl tyrosine phosphorylation levels (Bcr-Abl): did not affect
IC50 (Stat5a [2]): 11 µM
IC50 (Stat5a [3]): 1500 nM
increase in dead cells (CWR22Rv1 cells [4]): 5 fold
apoptosis in cell cycle analysis [5]: increase in apoptosis
viability of CWR22Rv1 cells depleted of Stat5a/b (shStat5a/b) (CWR22Rv1 cells [6]): did not further affect
decrease in the number of viable PC cells expressing control shRNA (CWR22Rv1 cells [6]; CWR22Rv1): 40%
CISH expression change [7]: −2.3 fold
Cyclin D2 expression change [7]: −2.3 fold
Myc expression change [7]: −1.7 fold
Pim1 expression change [7]: −1.7 fold
Pim2 expression change [7]: −1.7 fold
SOCS3 expression change [7]: −1.3 fold
TRIB2 expression change [7]: −1.4 fold
number of viable colonies of primary CML cells (primary CML cells): dramatic decrease
IC50 (Stat5b): 3.5 µM
IC50 (Stat5a/b [8]): 24.8 µM
fraction of dead cells (sub-G1) in cell cycle analysis (LNCaP and CWR22Rv1 cells): increased the fraction of dead cells
decrease of nuclear Stat5a/b content in tumors ([9]; 25 mg/kg i.p. daily): 60%
decrease of nuclear Stat5a/b content in tumors ([9]; 50 mg/kg i.p. daily): 78%
decrease of nuclear Stat5a/b content in tumors ([9]; 100 mg/kg i.p. daily): 90%
Tumor growth ([9]; 25, 50 or 100 mg/kg i.p. daily, all treatment groups vs control groups): significantly (P<0.001) suppressed
viable tumor cells in xenograft tumors ([9]; IST5-002 groups vs. vehicle): massive loss of viable tumor cells
Intratumor levels of nuclear Stat3 ([9]; any of the doses tested): not altered
concentration that blocked Bcr-Abl-induced Stat5a/b phosphorylation (Stat5a/b [10]): 5 µM
increase of nucleosomal DNA fragmentation (CWR22Rv1 cells [11]): 230%
viability of EBV-immortalized B-cells that express no active Stat5a/b ([12]; 12878, 3798 cell lines): only marginal or no effect
viability of SUP-B15 (Bcr-Abl-driven ALL cell line) [12]: decreased viability
Phosphorylation of Jak2 (Jak2): unaffected
growth of imatinib-sensitive and -resistant CML cells [13]: blocked the growth
